According to ChEMBL document CHEMBL3612017, “Rigidified A3 Adenosine Receptor Agonists: 1-Deazaadenine Modification Maintains High in Vivo Efficacy” (ACS Med Chem Lett, 2015):
pKi: −log10 of the molar value.

Key:
[1] = target: T1, Adenosine receptor A1 (Homo sapiens) (UniProt P30542); assay: Displacement of [3H]N6-R-phenylisopropyladenosine from human adenosine A1 receptor expressed in CHO cell membranes at 10 uM
T1 sequence (whole entry): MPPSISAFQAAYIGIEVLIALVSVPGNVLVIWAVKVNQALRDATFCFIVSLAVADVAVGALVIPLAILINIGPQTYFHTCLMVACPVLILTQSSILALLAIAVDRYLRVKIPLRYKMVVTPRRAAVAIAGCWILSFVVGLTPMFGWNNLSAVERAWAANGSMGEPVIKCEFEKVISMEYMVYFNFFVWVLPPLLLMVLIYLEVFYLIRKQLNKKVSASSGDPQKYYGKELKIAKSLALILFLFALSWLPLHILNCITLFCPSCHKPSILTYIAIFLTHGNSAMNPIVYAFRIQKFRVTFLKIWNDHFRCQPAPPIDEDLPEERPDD
Procedure, shortened: (§1)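 Radioligand binding at the human receptor subtypes. Nonspecific binding was defined with adenosine 5′-N-ethyluronamide (10 μM). Ki values came from displacement curves, mean ± SEM, n = 3 unless noted. Single-point data were expressed as % inhibition of binding at 10 μM.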

[2] = target: Adenosine receptor A2a (Homo sapiens) (UniProt P29274); assay: Displacement of [3H]2-[p-(2-carboxyethyl)phenyl-ethylamino]-5'-Nethylcarboxamidoadenosine from human adenosine A2A receptor expressed in HEK293 cell membranes at 10 uM; procedure, shortened: as §1
Sequence of Adenosine receptor A2a (Homo sapiens) (P29274 whole entry): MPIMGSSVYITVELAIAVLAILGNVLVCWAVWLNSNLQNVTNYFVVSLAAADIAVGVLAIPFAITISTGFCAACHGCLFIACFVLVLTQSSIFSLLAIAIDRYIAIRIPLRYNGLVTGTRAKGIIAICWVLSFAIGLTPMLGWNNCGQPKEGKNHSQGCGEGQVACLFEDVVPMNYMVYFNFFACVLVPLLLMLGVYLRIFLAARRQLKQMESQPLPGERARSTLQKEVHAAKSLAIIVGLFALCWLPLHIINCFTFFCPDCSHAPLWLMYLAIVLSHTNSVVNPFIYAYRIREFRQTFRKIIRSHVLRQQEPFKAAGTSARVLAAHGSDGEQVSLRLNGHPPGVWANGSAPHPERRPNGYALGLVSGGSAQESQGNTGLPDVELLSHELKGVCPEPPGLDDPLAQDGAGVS

Adenosine receptor A3 [3] = target: T2, Adenosine receptor A3 (Homo sapiens, UniProt P0DMS8); assay: Displacement of [125I]N6-(4-amino-3-iodobenzyl)adenosine-5'-N-methyluronamide from human adenosine A3 receptor expressed in CHO cell membranes
T2 sequence (P0DMS8 whole entry): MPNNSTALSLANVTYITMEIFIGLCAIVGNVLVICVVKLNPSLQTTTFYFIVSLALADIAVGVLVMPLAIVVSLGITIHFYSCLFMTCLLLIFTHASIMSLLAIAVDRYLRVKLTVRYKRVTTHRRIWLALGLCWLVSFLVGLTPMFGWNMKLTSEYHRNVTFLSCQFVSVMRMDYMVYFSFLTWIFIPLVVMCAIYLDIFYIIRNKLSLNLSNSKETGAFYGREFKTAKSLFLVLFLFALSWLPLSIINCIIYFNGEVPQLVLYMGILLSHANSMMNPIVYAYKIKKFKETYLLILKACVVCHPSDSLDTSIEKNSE

Mus musculus [4] = assay: Analgesic activity in mouse chronic constriction injury model of neuropathic pain assessed as protection of ipsilateral hind paw mechanoallodynia of sciatic nerve at 0.3 to 30 umol/kg administered through oral gavage at point of peak pain on day 7 relative to control measured at 1 hr; type: functional
Procedure, shortened: (§2)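 Mice had sciatic nerve chronic constriction injury. Compound was given by oral gavage on day 7, at peak pain. Mechanoallodynia was scored on the ipsilateral and contralateral hind paws at the 1 h and 3 h time points, as % protection. n = 4 per group, some n = 3.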

Mus musculus [5] = assay: Analgesic activity in mouse chronic constriction injury model of neuropathic pain assessed as protection of ipsilateral hind paw mechanoallodynia of sciatic nerve at 0.3 to 30 umol/kg administered through oral gavage at point of peak pain on day 7 measured at 3 hrs; type: functional; procedure, shortened: as §2
Mus musculus [6] = assay: Analgesic activity in mouse chronic constriction injury model of neuropathic pain assessed as time of peak protection at 0.3 to 30 umol/kg administered through oral gavage at point of peak pain on day 7; type: functional; procedure, shortened: as §2
Mus musculus [7] = assay: Effect on contralateral side hind paw in mouse chronic constriction injury model of neuropathic pain at 0.3 to 30 umol/kg administered through oral gavage at point of peak pain on day 7; type: ADME, organism-based; settings: in vivo; procedure, shortened: as §2
Adenosine receptor A3 [8] = target: T3, Adenosine receptor A3 (Mus musculus, UniProt Q61618); assay: Binding affinity to mouse adenosine A3 receptor expressed in HEK293 cell membranes
T3 sequence (Q61618 whole entry): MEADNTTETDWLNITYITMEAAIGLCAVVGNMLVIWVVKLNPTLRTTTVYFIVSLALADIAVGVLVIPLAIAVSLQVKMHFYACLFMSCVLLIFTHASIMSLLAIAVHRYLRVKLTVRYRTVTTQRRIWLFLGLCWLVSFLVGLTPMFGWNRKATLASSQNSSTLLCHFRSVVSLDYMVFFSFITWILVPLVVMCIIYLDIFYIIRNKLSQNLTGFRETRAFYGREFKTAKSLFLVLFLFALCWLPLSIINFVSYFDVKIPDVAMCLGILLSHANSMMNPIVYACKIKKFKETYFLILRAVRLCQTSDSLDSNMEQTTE
Procedure, shortened: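 Radioligand binding used membranes of HEK293 cells expressing the mouse or the canine A3 receptor.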

Adenosine receptor A3 [9] = target: T4, Adenosine receptor A3 (Canis lupus familiaris, UniProt Q28309); assay: Binding affinity to canine adenosine A3 receptor expressed in HEK293 cell membranes; settings: read-out: Ki
T4 sequence (Q28309 whole entry): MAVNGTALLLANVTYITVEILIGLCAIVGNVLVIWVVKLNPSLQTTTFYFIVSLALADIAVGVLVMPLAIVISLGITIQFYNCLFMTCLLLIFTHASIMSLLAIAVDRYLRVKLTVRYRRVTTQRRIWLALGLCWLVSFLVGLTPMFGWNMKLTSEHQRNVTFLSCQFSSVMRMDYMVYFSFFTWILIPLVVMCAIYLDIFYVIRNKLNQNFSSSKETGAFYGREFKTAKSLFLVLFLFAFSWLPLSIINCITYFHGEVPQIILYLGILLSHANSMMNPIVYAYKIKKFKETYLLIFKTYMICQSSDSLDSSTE
Procedure, shortened: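 Radioligand binding used membranes of HEK293 cells expressing the mouse or the canine A3 receptor. Affinities were given as Ki in nM, mean ± SEM, n = 3.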

Mus musculus [10] = assay: Analgesic activity in mouse chronic constriction injury model of neuropathic pain assessed as protection of ipsilateral hind paw mechanoallodynia of sciatic nerve at 0.3 to 30 umol/kg administered through oral gavage at point of peak pain on day 7; type: functional; settings: 168 h; procedure, shortened: as §2

| Structure (SMILES) | inhibition [1] | inhibition [2] | pKi (Adenosine receptor A3 [3]) | pKi (Adenosine receptor A3 [8]) | pKi (Adenosine receptor A3 [9]) | Emax (Mus musculus [4]) | Activity (Mus musculus [5]) | Time (Mus musculus [6]) | Activity (Mus musculus [7]) | ED50 (Mus musculus [10]) |
| --- | --- | --- | --- | --- | --- | --- | --- | --- | --- | --- |
| CNC(=O)[C@@]12C[C@@H]1[C@@H](n1cnc3c(NCC4CCC4)nc(C#Cc4ccc(Cl)s4)nc31)[C@H](O)[C@@H]2O | 34% | 5% | 7.82 | – | – | 98% | 90% | 1 h | Non-toxic | – |
| CCCNc1cc(-n2cc(-c3ccc(Cl)s3)nn2)nc2c1ncn2[C@H]1[C@H](O)[C@H](O)[C@]2(C(=O)NC)C[C@H]12 | 44% | 4% | 6.96 | – | – | – | – | – | – | – |
| CNC(=O)[C@@]12C[C@@H]1[C@@H](n1cnc3c(NC4CCC4)nc(C#Cc4ccc(Cl)s4)nc31)[C@H](O)[C@@H]2O | 39% | 34% | 8.35 | – | – | 97% | 95% | 1 h | Non-toxic | – |
| CNC(=O)[C@@]12C[C@@H]1[C@@H](n1cnc3c(NCC4CC4)nc(C#Cc4ccc(Cl)s4)nc31)[C@H](O)[C@@H]2O | 24% | 3% | 8.10 | – | – | 94% | 85% | 1 h | Non-toxic | – |

Now those with a higher pKi (Adenosine receptor A3 [3]), led by results:

| inhibition [1] | inhibition [2] | pKi (Adenosine receptor A3 [3]) | pKi (Adenosine receptor A3 [8]) | pKi (Adenosine receptor A3 [9]) | Structure (SMILES) | Emax (Mus musculus [4]) | Activity (Mus musculus [5]) | Time (Mus musculus [6]) | Activity (Mus musculus [7]) | ED50 (Mus musculus [10]) |
| --- | --- | --- | --- | --- | --- | --- | --- | --- | --- | --- |
| 6% | 0% | 8.54 | – | – | CCCCNc1nc(C#Cc2ccc(Cl)s2)nc2c1ncn2[C@H]1[C@H](O)[C@H](O)[C@]2(C(=O)NC)C[C@H]12 | 68% | 24% | 1 h | Non-toxic | – |
| 47% | 44% | 9.00 | – | – | CNC(=O)[C@@]12C[C@@H]1[C@@H](n1cnc3c(NC4CC4)nc(C#Cc4ccc(Cl)s4)nc31)[C@H](O)[C@@H]2O | 76% | 36% | 1 h | Non-toxic | – |
| 26% | 17% | 8.54 | – | – | CNC(=O)[C@@]12C[C@@H]1[C@@H](n1cnc3c(NC(C)C)nc(C#Cc4ccc(Cl)s4)nc31)[C@H](O)[C@@H]2O | 88% | 39% | 1 h | Non-toxic | – |
| 28% | 12% | 8.42 | 7.57 | 8.82 | CCNc1nc(C#Cc2ccc(Cl)s2)nc2c1ncn2[C@H]1[C@H](O)[C@H](O)[C@]2(C(=O)NC)C[C@H]12 | 98% | 87% | 1 h | Non-toxic | 0.9 µmol/kg |
